# Test results taken from publication PMC4383680 (Nature, 2015).
# “Also recorded” adds a separate entry of the source. No end group written: not given here.
# Columns and labels:
# PVN MC4R neurons [1] = assay: Current clamp membrane potential of PVN MC4R neurons, hypothalamic slices; type: cell-based, mouse; conditions: for amplitude of α-MSH depolarization at higher concentration of salt: BaCl2 >1 mM, CsCl >2.5 mM; for effect of BaCl2 or CsCl on α-MSH induced depolarization: external, various concentrations
# Procedure, shortened: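 MC4R-GFP mouse hypothalamic slices, 200 μm, cut at 44–49° to horizontal in near-freezing oxygenated aCSF and kept in oxygenated ACSF at 31 °C. α-MSH (250 nM) bath-applied. Continuous current clamp with membrane potential held at −55 to −60 mV to prevent spontaneous firing. Potential averaged over 3 min before peptide versus a 3 min window 7–11 min after. Zero-ATP internal at pH 7.2, 298 mosmol/kg.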
# [2] = test system: inward rectifying K+ (Kir) channels; conditions: at concentrations that block other Kir channels; ref [12]; cited from earlier work
# [3] = test system: μ-opioid receptor in PVN MC4R neurons; assay: μ-opioid; type: cell-based, mouse; conditions: DAMGO 10 μM; for effect on DAMGO response: GTPγS 1.5 mM or gallein 25 μM
# Procedure, shortened: (§1)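 Mouse hypothalamic slices, 200 μm, cut at 44–49° from horizontal in oxygenated near-freezing aCSF and transferred to oxygenated ACSF at 31 °C. PVN neurons recorded in whole cell mode. Cells accepted only with holding current ≤30 pA at −70 mV, large rebound spikes, ability to fire, and no blebbing or visible nucleus.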
# [4] = test system: D1 dopamine receptor in PVN neurons; assay: D1 receptor mediated depolarization of PVN neurons; type: cell-based, mouse; conditions: 5 μM SKF83822
# Procedure, shortened: as §1
# PVN MC4R neurons [5] = assay: Firing frequency of PVN MC4R neurons; type: cell-based, mouse
# Procedure, shortened: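 Slices from MC4R-GFP mice, 200 μm, cut at 44–49°, held in oxygenated ACSF at 31 °C. AgRP applied to the bath. Cells held around −50 mV so they fire spontaneously. Firing frequency counted for 3 min before peptide and for 3 min at 7–11 min after, then compared.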
# [6] = target: MC4R + Kir7.1 (M125R) in HEK293 cells (Homo sapiens, UniProt P32245); type: cell-based
# MC4R [7] = target: T1, MC4R (Homo sapiens, UniProt P32245); assay: Intracellular cAMP / MC4R coupling to Gαs; type: cell-based; conditions: Fig. 4a
# PVN MC4R neurons [8] = assay: Voltage clamp; type: cell-based, mouse
# MC4R [9] = target: T1, MC4R; assay: β-arrestin recruitment; type: cell-based; conditions: increasing concentrations, PathHunter, 90 min, 37 °C
# MC4R - Gαi = assay: Coupling of MC4R to Gαi; type: cell-based; conditions: Extended Data Fig. 6a–c
# [10] = target: 3HA-MC4R (melanocortin-4 receptor) (human) (UniProt P32245)
# 3HA-MC4R (melanocortin-4 receptor) (human), sequence (P32245 whole entry): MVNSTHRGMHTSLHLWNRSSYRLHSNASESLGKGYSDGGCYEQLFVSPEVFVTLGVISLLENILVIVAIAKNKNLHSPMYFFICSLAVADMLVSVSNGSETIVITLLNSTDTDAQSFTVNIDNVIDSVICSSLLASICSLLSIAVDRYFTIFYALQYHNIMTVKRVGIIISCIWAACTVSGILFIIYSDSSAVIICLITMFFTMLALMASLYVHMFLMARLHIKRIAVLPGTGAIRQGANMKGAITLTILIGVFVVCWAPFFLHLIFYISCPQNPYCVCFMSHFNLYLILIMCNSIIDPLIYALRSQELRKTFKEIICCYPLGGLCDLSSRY
# T1 sequence (P32245 whole entry): as above
# MC4R + Kir7.1 (M125R) in HEK293 cells, sequence (P32245 whole entry, stated change not applied): as the sequence (P32245 whole entry) above
molecule,measurement,setting,value
"CCCCCCCC(=O)OC[C@H](COP(=O)(O)O[C@@H]1[C@H](O)[C@H](O)[C@@H](OP(=O)(O)O)[C@H](OP(=O)(O)O)[C@H]1O)OC(=O)CCCCCCC [PI(4,5)P2 diC8]",effect on α-MSH induced depolarization,"PVN MC4R neurons [1]; 100 μM PI(4,5)P2 diC8 in zero ATP internal solution",significantly increased the amplitude of the α-MSH induced depolarization; also recorded: potentiated the α-MSH-induced response
[Cl-].[Cs+] [CsCl],amplitude of α-MSH depolarization at higher concentration of salt,PVN MC4R neurons [1],increased amplitude
same,effect of BaCl2 or CsCl on α-MSH induced depolarization,PVN MC4R neurons [1]; current clamp,not blocked in higher concentrations; also recorded: persisted
same,sensitivity of Kir7.1 to external salt,[2],resistant
[Ba+2].[Cl-].[Cl-] [BaCl2],amplitude of α-MSH depolarization at higher concentration of salt,PVN MC4R neurons [1],increased amplitude
same,effect of BaCl2 or CsCl on α-MSH induced depolarization,PVN MC4R neurons [1]; current clamp,not blocked in higher concentrations; also recorded: persisted
same,sensitivity of Kir7.1 to external salt,[2],resistant
DAMGO,effect of DAMGO on membrane potential,[3],hyperpolarization
C=CCN1CCc2c(cc(O)c(O)c2Cl)C(c2cccc(C)c2)C1 (stereo not shown) [SKF83822],depolarization of PVN neurons by D1 agonist,[4],causes depolarization of PVN neurons; also recorded: depolarized PVN neurons
N#CC(=C(/N)Sc1ccccc1N)/C(C#N)=C(/N)Sc1ccccc1N [U0126],effect on α-MSH induced increase in firing frequency,"PVN MC4R neurons [5]; U0126 1 μM, whole cell",ineffective in blocking neuronal firing or depolarization; also recorded: fails to block α-MSH -induced increase in firing frequency
"miniAgRP: AgRP analogue, AgRP87-120 (87-122); synthesized, purified and folded by authors (CVRLHESCLGQQVPCCDPCATCYCRFFNAFCYCR; ends and bridges not checked; also: folded, disulfide pairing not given here; UniProt O00253 87-120, looked up, fragment)",coupling of MC4R to Kir7.1,[6]; Fig. 4b,lost its ability to couple MC4R to Kir7.1
same,potency in inhibition of MC4R coupling to Gαs,MC4R [7],"retains normal affinity for MC4R, and potency in inhibition of MC4R coupling to Gαs"
"CSCC[C@@H]1NC(=O)[C@H](C)NC(=O)[C@H]([C@@H](C)O)NC(=O)CNC(=O)[C@H](CC(C)C)NC(=O)[C@H](CCCCN)NC(=O)[C@H](CCCNC(=N)N)NC(=O)[C@@H]2CSSC[C@@H]3NC(=O)[C@@H]4CCCN4C(=O)[C@H](C(C)C)NC(=O)[C@H](CCC(N)=O)NC(=O)[C@H](CCC(N)=O)NC(=O)CNC(=O)[C@H](CC(C)C)NC(=O)[C@@H]4CSSC[C@H](NC(=O)[C@H]([C@@H](C)O)NC(=O)[C@H](C)NC(=O)[C@H](CSSC[C@@H](C(=O)N[C@@H](CO)C(=O)N[C@@H](CCCNC(=N)N)C(=O)N[C@H](C(=O)O)[C@@H](C)O)NC(=O)[C@@H]5CCCN5C(=O)[C@H](CC(N)=O)NC1=O)NC(=O)[C@@H]1CCCN1C(=O)[C@H](CC(=O)O)NC(=O)[C@H](CSSC[C@H](NC(=O)[C@H](CCCNC(=N)N)NC(=O)[C@H](CCCNC(=N)N)NC(=O)[C@H](CO)NC(=O)[C@@H](N)CO)C(=O)N[C@@H](C(C)C)C(=O)N[C@@H](CCCNC(=N)N)C(=O)N[C@@H](CC(C)C)C(=O)N[C@@H](Cc1c[nH]cn1)C(=O)N[C@@H](CCC(=O)O)C(=O)N[C@@H](CO)C(=O)N4)NC3=O)C(=O)N[C@@H](Cc1ccc(O)cc1)C(=O)N[C@H]1CSSC[C@H](NC(=O)[C@H](Cc3ccccc3)NC(=O)[C@H](C)NC(=O)[C@H](CC(N)=O)NC(=O)[C@H](Cc3ccccc3)NC(=O)[C@H](Cc3ccccc3)NC(=O)[C@H](CCCNC(=N)N)NC1=O)C(=O)N[C@@H](Cc1ccc(O)cc1)C(=O)N2 [AgRP, Agouti-related protein]",effect on firing activity,"PVN MC4R neurons [5]; AgRP, cells held around −50 mV",inhibiting their firing activity
same,membrane potential response,"PVN MC4R neurons [1]; 100 nM AgRP, bath application, current clamp, **p<0.01",hyperpolarized PVN MC4R neurons; also recorded: hyperpolarizing response
same,effect on K+ current of PVN MC4R neurons,PVN MC4R neurons [8],generates hyperpolarizing current by opening of inward rectifying K^+ channels; also recorded: increases the density of an inward rectifying K^+ current
same,reversal potential of AgRP-activated current,"PVN MC4R neurons [8]; AgRP 50 nM, 20 mM external K+",−46.7 +/− 3.0 mV
same,increase of membrane conductance,"PVN MC4R neurons [8]; AgRP 50 nM, 20 mM external K+, n=6",75%
same,duration of increase of Tl+ flux,"[6]; low dose AgRP 1 nM, data not shown",up to 24 h
same,β-arrestin recruitment,MC4R [9],did not appear to; also recorded: without any effect
same,coupling to Gαi,MC4R - Gαi,"did not appear to couple the MC4R to the cAMP inhibitory G protein, Gαi"
Nc1nc2c(ncn2[C@@H]2O[C@H](COP(=O)(O)OP(=O)(O)OP(O)(O)=S)[C@@H](O)[C@H]2O)c(=O)[nH]1 [GTPγS],effect on α-MSH induced firing or depolarization,"PVN MC4R neurons [1]; GTPγS 1.5 mM, whole cell",ineffective in blocking neuronal firing or depolarization; also recorded: fails to block the depolarization induced by α-MSH
same,effect on DAMGO response,[3],does block the hyperpolarization induced by μ-opioid agonist
Cc1ccc(OCC(O)Cn2c(=N)n(Cc3ccccc3)c3ccccc32)cc1 (stereo not shown) [VU573],inhibition of depolarizing effect of α-MSH,"PVN MC4R neurons [1]; 15 μM VU573, 250 nM α-MSH",~ 80%
Nc1ncnc2c1ncn2C1CCCO1 (stereo not shown) [SQ22536],effect on α-MSH induced depolarization,"PVN MC4R neurons [1]; SQ22536 25 μM, adenylyl cyclase inhibition",fails to block depolarizing effects of α-MSH; also recorded: failed to block α-MSH induced depolarization
O=[N+]([O-])c1ccc(CN2CCOCCOCCN(Cc3ccc([N+](=O)[O-])cc3)CCOCC2)cc1 [VU590],effect of Kir blocker on α-MSH induced depolarization,"PVN MC4R neurons [1]; 250 nM α-MSH, blocker concentration not given",blocked
Nc1nc2c(ncn2[C@@H]2O[C@H](COP(=O)(O)OP(O)(O)=S)[C@@H](O)[C@H]2O)c(=O)[nH]1 [GDPβS],effect on α-MSH induced depolarization,"PVN MC4R neurons [1]; 5 mM GDPβS, intrapipette",fails to block the α-MSH – induced depolarization; also recorded: failed to block α-MSH induced depolarization of PVN MC4R neurons
same,effect on D1 (SKF83822) mediated depolarization,[4]; 5 mM GDPβS intrapipette,blocks the depolarization and firing activity induced by SKF83822; also recorded: blocked D1 mediated depolarization
miniAgRP (AgRP 87-120) (from UniProt O00253 87-120) (peptide),"stimulation of Kir7.1 activity, potency",[10],1.7e-07
O=C1OC2(c3ccccc31)c1ccc(O)c(O)c1Oc1c2ccc(O)c1O [gallein],effect on α-MSH induced firing or depolarization,"PVN MC4R neurons [1]; gallein 25 μM, Gβγ blocker",ineffective in blocking neuronal firing or depolarization; also recorded: fails to inhibit α-MSH induced depolarization
same,effect on DAMGO response,[3],blocks the effects of DAMGO
"SSRRCVRLHESCLGQQVPCCDPCATCYCRFFNAFCYCRKLGTAMNPCSRT (domain or fragment, ends and bridges not checked; cysteine pairing not given here) [wtAgRP (83-132)]","stimulation of Kir7.1 activity, potency",[10],3.6e-09
